Measured values: PMC5356508 (Bioconjugate chemistry, 2016)
Several values for one entry are separate records, joined by “and”; a condition that tells them apart may be missing. Identical values can stand only once. Like-named read-outs stand apart in the source and are kept apart here.

Tests used:
[1] = Hydrolytic release of paclitaxel by compound 4 in buffer; format: physicochemical; conditions: 3:1 methanol/PBS buffer pH 7.4; pseudo 1st order kinetics
Summary of the method: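 Test compound stock in methanol was mixed with 1 M PBS pH 7.4 (3:1 methanol:buffer) in a sealed, stirred vial. Aliquots were taken at 0 min and from 30 to 1440 min. Parent and released drug were quantified by C18 reverse-phase HPLC (gradient from 1:1 MeOH:H2O to 100% MeOH, 1 mL/min) against standard curves of both compounds.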

[2] = test system: A2780 human ovarian cancer cell line; assay: Antiproliferative assay; format: cell-based
[3] = Release of paclitaxel in bicarbonate buffer without or with dithiothreitol; format: physicochemical
[4] = Generation of paclitaxel in rabbit whole blood; format: in vitro ADME; conditions: without BME
[5] = Pharmacokinetics: whole blood paclitaxel levels in tumor burdened mice; format: in vivo, B16/F10 tumor burdened C57Bl/6 mice; conditions: 5 μg injected, ELISA, Figure 3A
[6] = Accumulation of paclitaxel in solid tumors; format: in vivo, B16/F10 tumor-bearing C57BL/6 mice; conditions: C57BL/6, mouse, tumor homogenate, iv, 2.5 mg/kg
[7] = test system: B16/F10 melanoma; assay: Treatment of tumor-burdened mice; format: in vivo, C57BL/6 mice; conditions: treated days 0, 2, 5, 7, after 9 days
Summary of the method: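 B16/F10 melanoma cells were implanted in C57BL/6 mice and grown to tumours of about 500 mm3. Groups of n=4 were injected on days 0, 2, 5 and 7 with native drug (2.5 or 40 mg/kg), nanoparticle formulations (2.5 mg/kg drug equivalent) or PBS control. Tumour volume was measured over time, and the % decrease versus control was taken at day 9.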

[8] = test system: A2780 human ovarian cancer cell line; conditions: cited from earlier work

CC(=O)OC1C(=O)C2(C)C(OC(=O)OCOC(=O)CCCCC3CCSS3)CC3OCC3(OC(C)=O)C2C(OC(=O)c2ccccc2)C2(O)CC(OC(=O)C(O)C(NC(=O)c3ccccc3)c3ccccc3)C(C)=C1C2(C)C (stereo not shown) [Compound 4, (7-O-Paclitaxelcarbonyloxy)methyl 5-(1,2-dithiolan-3-yl)pentanoate]
half-life of hydrolysis to paclitaxel [1]: 3.2 h
IC50 [2]: 4.5 ± 0.4 nM

CC(=O)O[C@H]1C(=O)[C@]2(C)[C@@H](OC(=O)OCc3ccc(SSc4ccccn4)cc3)C[C@H]3OC[C@@]3(OC(C)=O)[C@H]2[C@H](OC(=O)c2ccccc2)[C@]2(O)C[C@H](OC(=O)[C@H](O)[C@@H](NC(=O)c3ccccc3)c3ccccc3)C(C)=C1C2(C)C [Compound 5]
Percent conversion to paclitaxel ([3]; Buffer + 3-fold excess DTT, 1 h (60 min)): 90%
Percent conversion to paclitaxel ([3]; Buffer, incubation 0 h): 0.3%
Percent conversion to paclitaxel ([3]; Buffer, incubation 1 h): 4.1%
Percent conversion to paclitaxel ([3]; Buffer, incubation 4 h): 4%
Percent conversion to paclitaxel ([3]; Buffer, incubation 48 h): 14.4%
Percent conversion to paclitaxel ([3]; Buffer, incubation 72 h): 50% and 50.4%
Conversion to paclitaxel in rabbit whole blood (in words) [4]: completely converted to paclitaxel essentially immediately
IC50 [2]: 34 ± 18 nM
release of paclitaxel in the circulation (in words) [5]: rapidly degraded to the paclitaxel parent in the circulation

CC(=O)OC1C(=O)C2(C)C(O)CC3OCC3(OC(C)=O)C2C(OC(=O)c2ccccc2)C2(O)CC(OC(=O)C(OC(=O)CCC(=O)OCOC(=O)CCCCC3CCSS3)C(NC(=O)c3ccccc3)c3ccccc3)C(C)=C1C2(C)C (stereo not shown) [Compound 6, ((5-(1,2-dithiolan-3-yl)pentanoyl)oxy)methyl paclitaxel-2′-yl succinate]
IC50 [2]: 6.6 ± 1.7 nM

CC(=O)O[C@H]1C(=O)[C@@]2(C)[C@H]([C@H](OC(=O)c3ccccc3)[C@]3(O)C[C@H](OC(=O)[C@H](O)[C@@H](NC(=O)c4ccccc4)c4ccccc4)C(C)=C1C3(C)C)[C@]1(OC(C)=O)CO[C@@H]1C[C@@H]2O [paclitaxel]
concentration at 24 h [6]: 5 ng/mL
Response: Decrease in Tumor Volume vs Control ([7]; Paclitaxel dose 2.5 mg/kg): −24%
Response: Decrease in Tumor Volume vs Control ([7]; Paclitaxel dose 40 mg/kg): −68%
IC50 [8]: 15 ± 1 nM
